Experimental data: the M2OR odorant receptor database

The molecules below were run on T1, A0A6P3DZI2. Settings: stereoisomer not certain.
T1 sequence (whole entry): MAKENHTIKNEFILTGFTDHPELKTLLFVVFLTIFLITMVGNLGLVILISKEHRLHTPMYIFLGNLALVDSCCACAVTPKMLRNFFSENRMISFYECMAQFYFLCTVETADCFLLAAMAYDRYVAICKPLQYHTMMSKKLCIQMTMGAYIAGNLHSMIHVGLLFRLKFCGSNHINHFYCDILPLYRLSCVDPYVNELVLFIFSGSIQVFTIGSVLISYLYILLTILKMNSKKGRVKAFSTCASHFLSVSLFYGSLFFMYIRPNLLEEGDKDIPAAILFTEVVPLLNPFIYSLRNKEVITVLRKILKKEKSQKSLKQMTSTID
Summary of the method: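 Assay methods differ from source to source, frequently being transient luciferase assays in mammalian cell lines. For each receptor–molecule pair, the label responsive (active) applies when the original authors judged the measured signal statistically different from baseline, and non-responsive (inactive) applies otherwise.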

SMILES	odorant receptor agonist call
Cc1cncc(C)n1	active
COc1nccnc1CC(C)C	inactive
CCc1nccnc1OC	inactive
Cc1nccnc1C	inactive
CCC(C)c1nccnc1OC (stereo unspecified)	inactive
CC(=O)c1nccnc1C	inactive
Cc1cnc(C)cn1	inactive
Cc1cnc(C)c(C)n1	active
CCc1cnc(C)c(C)n1	inactive
C=Cc1cnccn1	inactive
COc1cnccn1	inactive
CCc1ncc(C)nc1CC	active
COc1nccnc1C(C)C	inactive
CCc1nccnc1CC	inactive
CC1CCc2nccnc21 (stereo unspecified)	inactive
CCc1nccnc1C(C)=O	inactive
COC1=C(C)OC(C)C1=O (stereo unspecified)	inactive
Cc1cnccn1	inactive
CC1=NC(C)C(C)S1 (stereo unspecified)	active
CCc1nccnc1C	inactive
CC(=O)c1cnccn1	inactive
